B1: tRNA (parent)
chain: GUUCCGUUGGCGUAAUGGUAACGCGUCUCCCUCCUAAGGAGAAGACUGCGGGUUCGAGUCCCGUACGGAACG

In the RNAGym collection of RNA variant scans (doi:10.1126/science.aae0568) one finds yeast fitness data, which are given here for 37 variants.

This sample holds only a part of the variants without activity.

In the data set the parent is B1. The data set is described as follows: yeast fitness relative to wild type (ratio to wild type); higher = fitter; tRNA-Arg(CCU), competitive growth, 37 C, YPD. Put shortly: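 Changes in genotype frequencies gave Darwinian fitness relative to wild type. Frequencies were read by 100-nucleotide paired-end sequencing of gene amplicons before and after pooled Saccharomyces cerevisiae strains, carrying tRNA-Arg(CCU) gene variants at the native locus, were competed in YPD at 37°C for 24 hours in six replicates. A genotype was kept only with ≥ 100 starting reads, and estimates < 0.5 were set to 0.5.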
On to GUUCCGUUGGCGUAAUGGUAACGCGUCUCCCUCCUAAGGUGAAGACUGCGGGUUCGAGUCCCGUACGGCACG, for which the yeast fitness amounted to 0.851.
Regarding GUUCCGUUGGCGUAAUGGUAACGCGUCUCCCUCCUAAGGUGAAGACUGCGGGUUCGAGUCCCGUACGGUACG, the yeast fitness came out at 1.04.
Consider GUUCCGUUGGCGUAAUGGUAACGCGUCUCCCUCCUAAGGUGCAAACUGCGAGUUCGAGUCCCGUACGGAACG, for which the yeast fitness is at most 0.5.
As to GUUCCGUUGGCGUAAUGGUAACGCGUCUCCCUCCUAAGGUGAAGACUGCGGGUUCGAGUCCCGUACGGUCCG, the yeast fitness turned out to be 0.725.
Consider GUUCCGUUGGCGUAAUGGUAACGCGUCUCCCUCCUAAGGUGACGACUGCGGGUUCGAGUCCCGUACGGUACG, for which the yeast fitness is 0.851.
In the case of GUUCCGUUGGCGUAAUGGUAACGCGUCUCCCUCCUAAGGUGAAGACUGGGGGUUCCAGUCCCGUACGGCACG, the yeast fitness is at most 0.5.
On to GUUCCGUUGGCGUAAUGGUAACGCGUCUCCCUCCUAAGGUGAAGACUACGGGUUCGAGUCCCGUACGGAACG, for which the yeast fitness amounted to 0.826.
For GUUCCGUUGGCGUAAUGGUAACGCGUCUCCCUCCUAAGGUGAAGACUGCGGGUUAGUGUCCCGUACGGAACG, the yeast fitness was at most 0.5.
As for GUUCCGUUGGCGUAAUGGUAACGCGUCUCCCUCCUAAGGGGAAGACUGCGGGUUCGAAUCCCGUACGGACCG, the yeast fitness amounted to 0.593.
For GUUCCGUUGGCGUAAUGGUAACGCGUCUCCCUCCUAAGGGGAAGACUGCGGGUUCGAAUCCCGUACGGAUCG, the yeast fitness worked out at 0.61.
Consider GUUCCGUUGGCGUAAUGGUAACGCGUCUCCCUCCUAAGGGGAAGACUGCGGAUUCGAGUCCCGUUCGGAACG, for which the yeast fitness was at most 0.5.
For the variant GUUCCGUUGGCGUAAUGGUAACGCGUCUCCCUCCUAAGGGGAAGACUGCAGGUUCGAGUCGCGUACGGAACG, the yeast fitness came out at 0.584.
Consider GUUCCGUUGGCGUAAUGGUAACGCGUCUCCCUCCUAAGGGGAAGACUGCGGGUACGAGUCCCGUACGGAACG, for which the yeast fitness turned out to be 0.551.
In the case of GUUCCGUUGGCGUAAUGGUAACGCGUCUCCCUCCUAAGGGGAAGACUGCGGGUCCGAGUCCCGUACGGAACG, the yeast fitness was determined as 0.955.
In the case of GUUCCGUUGGCGUAAUGGUAACGCGUCUCCCUCCUAAGGUGAAAACUGCGGGUUCGAGUCACGUACGGAACG, the yeast fitness is 0.511.
Take GUUCCGUUGGCGUAAUGGUAACGCGUCUCCCUCCUAAGGGGAAGACUGCGGGAUGGAGUCCCGUACGGAACG: the yeast fitness is at most 0.5.
The same measure for GUUCCGUUGGCGUAAUGGUAACGCGUCUCCCUCCUAAGGGGAAGACUGCGGGCUCGAGUCAGGUACGGAACG: at most 0.5; for GUUCCGUUGGCGUAAUGGUAACGCGUCUCCCUCCUAAGGGGAAGACUGCGGAUGCGAGUCUCGUACGGAACG: at most 0.5.
The value for GUUCCGUUGGCGUAAUGGUAACGCGUCUCCCUCCUAAGGUGAAGACUCCGGGUUUGAGUCGCGUACGGAACG was 0.522; that for GUUCCGUUGGCGUAAUGGUAACGCGUCUCCCUCCUAAGGUGCAGACUGCGGGUUCGAGUCCCGUACGGAACG was 0.752; that for GUUCCGUUGGCGUAAUGGUAACGCGUCUCCCUCCUAAGGGGAAGACUGCGGGUUCGAGUCCCAUACGGAACG was 0.819.
As for GUUCCGUUGGCGUAAUGGUAACGCGUCUCCCUCCUAAGGGGAAGACUGCCGGUUCGAGUCCCGUACGGAACG, the yeast fitness amounted to 0.649.
In the case of GUUCCGUUGGCGUAAUGGUAACGCGUCUCCCUCCUAAGGGGAAGACUGCCGGUUCGCCUCCCGUACGGAACG, the yeast fitness was 0.636.
As to GUUCCGUUGGCGUAAUGGUAACGCGUCUCCCUCCUAAGGGGAAGACUGCGGGUUCGAGUCCCGUACCGAACG, the yeast fitness amounted to 0.956.
As to GUUCCGUUGGCGUAAUGGUAACGCGUCUCCCUCCUAAGGGGAAGACUGCGGGUUCGAGUCCCGUACAGAACG, the yeast fitness was found to be 0.754.
The same measure for GUUCCGUUGGCGUAAUGGUAACGCGUCUCCCUCCUAAGGUGAAGACUGUGGGUUCGAGUCCCGUACGGAACG: 0.856; for GUUCCGUUGGCGUAAUGGUAACGCGUCUCCCUCCUAAGGUGAAGACUGAGGGUUCGAGUCCCGUACGGAACG: 0.638; for GUUCCGUUGGCGUAAUGGUAACGCGUCUCCCUCCUAAGGUGAAGACUGGGGGUUCGAGUCCCGUACGGAACG: 0.811.
For the variant GUUCCGUUGGCGUAAUGGUAACGCGUCUCCCUCCUAAGGUAAAGACUGCGGGUUCGAGUCCCGUACGGAACG, the yeast fitness worked out at 0.71.
On to GUUCCGUUGGCGUAAUGGUAACGCGUCUCCCUCCUAAGGGGAAGACAGCGGGUUCGAGUCCCGUAGGGAACG, for which the yeast fitness turned out to be 0.705.
As to GUUCCGUUGGCGUAAUGGUAACGCGUCUCCCUCCUAAGGUGAAGACUGCGGGUUCGGGUCCCGUACGGAACG, the yeast fitness worked out at 0.881.
GUUCCGUUGGCGUAAUGGUAACGCGUCUCCCUCCUAAGGUGAAGACUGCGGGUUCGCGUCCCGUACGGAACG: the yeast fitness came out at 0.744.
The same measure for GUUCCGUUGGCGUAAUGGUAACGCGUCUCCCUCCUAAGGUGAUGACUGCGGGUUCGAGUCCCGUACGGAUCG: 0.664.
In the case of GUUCCGUUGGCGUAAUGGUAACGCGUCUCCCUCCUAAGGUGACGACUGCGGGUUCGAGUCCCGUACGGAACG, the yeast fitness was 1.
With GUUCCGUUGGCGUAAUGGUAACGCGUCUCCCUCCUAAGGUGAUGACUGCGGGUUCGAGUCCCGUACGGAACG, the yeast fitness was 1.11.
For GUUCCGUUGGCGUAAUGGUAACGCGUCUCCCUCCUAAGGUGAGGACUGCGGGUUCGAGUCCCGUACGGAACG, the yeast fitness worked out at 0.788.
For GUUCCGUUGGCGUAAUGGUAACGCGUCUCCCUCCUAAGGUGAAGACUGCGGGUUUGAGUCCCGUACGGAACG, the yeast fitness was determined as 0.795.
